*1 amine or outer side, *2 acyl side, *3 side chain or, on linkers, in order; H or OH if unused. Where a SMILES comes first, the peptide text is derived from it. Bridges are numbered along the chain shown (N, C = ends). Roman numbers before positions name the chains, in order. [ ]: non-standard residue; d: D form. Actinocin(9to1) = Cc1c2oc3c(C)ccc(C(=O)[*:1])c3nc-2c(C(=O)[*:2])c(N)c1=O; NMeV = CN[C@H](C(=O)O)C(C)C; Sar = CNCC(=O)O
Legend:
[1] = Parallel artificial membrane permeability assay; format: in vitro ADME; settings: PAMPA, pH 6.8
Summary of the method: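 PAMPA: donor wells held test formulation diluted in PBS pH 6.8 to 200 µg/mL drug equivalent; receiver wells held PBS pH 6.8. Plates were incubated 5 h at room temperature. Donor and receiver concentrations were measured by HPLC at 254 nm (C18; water pH 3.5/acetonitrile 80:20, 1 mL/min). Effective permeability was calculated with filter area 0.288 cm2, donor volume 0.2 mL and receiver volume 0.3 mL, using equilibrium concentration.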

[2] = In vitro permeability across a Caco-2 cell monolayer; format: in vitro ADME; settings: human
[3] = In vivo pharmacokinetic study in rats; settings: Sprague-Dawley, rat, plasma, 25 mg/kg
Summary of the method: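 Male Sprague-Dawley rats (6–7 weeks, 200–250 g) received the test formulation orally in water at 25 mg/kg drug equivalent. The IV reference was 5 mg/kg aqueous drug by tail vein. Retro-orbital blood was taken into heparin plus 3.8% sodium citrate, spun at 2,500×g for 15 min at 4 °C, and plasma stored at −70 °C. Plasma was assayed by LC/MS (C18, ESI positive, m/z 428; DAMPA internal standard). Non-compartmental analysis; n=4, mean ± SD.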

[4] = In vitro cytotoxicity of Act D; format: cell-based; settings: human, Caco-2 cells
Summary of the method: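 Caco-2 cells were seeded at 1×10^4 cells/well in DMEM with 10% FBS and cultured for 24 h. They were then exposed for 5 h to the test compound at 1, 2, 3.2 and 6 µM in HBSS. WST-8 was added for 1 h and absorbance read at 450 nm. Viability is expressed as a percentage of untreated cells; mean ± SD, n=6.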

Row | SMILES | Papp at 5 h, 200 µg/mL [1] [×10⁻⁶ cm/s] | Papp at 5 h, 100 µg/mL [2] [×10⁻⁶ cm/s] | bioavailability ([3]; oral) [%] | AUC(0-inf) ([3]; po) [ng·h/mL] | AUC(0-t) ([3]; po) [ng·h/mL] | Cmax ([3]; po) [ng/mL] | Tmax ([3]; po) [h] | half-life ([3]; po) [h] | viability at 5 h, 3.2 µM [4] [%]
1 | Nc1nc2[nH]cc(CCc3ccc(C(=O)N[C@@H](CCC(=O)O)C(=O)O)cc3)c2c(=O)[nH]1 [PMX, N-[4-[2-(2-amino-3,4-dihydro-4-oxo-7H-pyrrolo[2,3-d]pyrimidin-5-yl)-ethyl]-benzoyl]-L-glutamic acid] | 0.29 ± 0.08 | 1.78 ± 0.118 | 5.02 ± 0.57 | 2770 ± 210 | 2350 ± 270 | 1280 ± 170 | 0.63 ± 0.25 | 2.5 ± 0.45 | 
2 | Cc1c2oc3c(C)ccc(C(=O)N[C@@H]4C(=O)N[C@H](C(C)C)C(=O)N5CCC[C@H]5C(=O)N(C)CC(=O)N(C)[C@@H](C(C)C)C(=O)O[C@@H]4C)c3nc-2c(C(=O)N[C@@H]2C(=O)N[C@H](C(C)C)C(=O)N3CCC[C@H]3C(=O)N(C)CC(=O)N(C)[C@@H](C(C)C)C(=O)O[C@@H]2C)c(N)c1=O [Act D, actinomycin D] (I: T[dV]P[Sar][NMeV] / II: T[dV]P[Sar][NMeV]; ester I:1-I:C, II:1-II:C; linker I:N-II:N via Actinocin(9to1)) |  |  |  |  |  |  |  |  | 105 ± 6.81

Source: paper PMC6690926 (International Journal of Nanomedicine, 2019)
